≈ marks a conversion by molar mass, not a printed value. Calls of active or inactive are those of the source. No cut-off for these calls is given here.
What was measured:
HREC [1] = experiment: Cytotoxicity in HREC assessed as reduction in cell viability at 5 uM incubated for 72 hrs in presence of 1 uM sigma1 selective agonist (+)-pentazocine by MTT assay; format: functional; conditions: Homo sapiens
Summary of the method: (§1)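 HREC were co-incubated for 72 h with the test agent plus either the σ1 agonist (+)-pentazocine (1 μM) or the σ2 ligand AC927 (1 μM). Viability was read by MTT test.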

[2] = Suppression of VEGF-A-induced pro-angiogenesis in HREC assessed as alive cell number count at 5 uM incubated for 24 hrs by Trypan blue dye exclusion assay (reference value: 52%); format: functional, Homo sapiens
HREC [3] = experiment: Suppression of VEGF-A-induced angiogenesis in HREC assessed as reduction of the ramification number at 5 uM incubated for 24 hrs in presence of 2 uM sigma1 selective agonist (+)-pentazocine by Matrigel based tube formation assay; format: functional, tissue-based; conditions: Homo sapiens
Summary of the method: (§2)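 HREC were plated on Matrigel with VEGF-A stimulation. Emerging branch points (ramifications) from cell bodies were counted by phase-contrast imaging.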

HREC [4] = experiment: Suppression of VEGF-A-induced angiogenesis in HREC assessed as reduction of the ramification number at 5 uM incubated for 24 hrs in presence of 2 uM sigma2 selective antagonist AC927 by Matrigel based tube formation assay; format: functional, tissue-based; conditions: Homo sapiens; summary of the method: as §2
[5] = Stability in pH 1.3 buffer by HPLC analysis; format: physicochemical
Summary of the method: (§3)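 Chemical stability was tested at 37 °C in aqueous buffer at pH 1.3 (non-enzymatic simulated gastric fluid) or pH 7.4.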

[6] = molecular target: Histone deacetylase (Homo sapiens) (UniProt Q13547+O15379+Q9UBN7+Q92769+Q9UQL6+Q8WUI4+Q9BY41+Q96DB2+P56524+Q9UKV0+Q969S8); experiment: Inhibition of HDAC in human HeLa cell extracts at 5 uM using fluorescently labeled HDAC substrate
[7] = Stability in rat plasma assessed as compound hydrolysis at 37 degC by HPLC analysis; format: ADME, cell-free
Summary of the method: (§4)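 Compound was incubated in rat or human plasma, and ester hydrolysis was followed. The rate was expressed as the observed rate constant kobs.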

HREC [8] = experiment: Suppression of VEGF-A-induced cell migration in HREC assessed as effect on crossing cells count at 5 uM incubated for 24 to 72 hrs in presence of 1 to 2 uM sigma2 receptor antagonist AC927 by wound healing assay; format: functional; conditions: Homo sapiens, time 24-72 hrs
HREC [9] = experiment: Suppression of VEGF-A-induced cell migration in HREC assessed as effect on crossing cells count at 5 uM incubated for 24 to 72 hrs in presence of 1 to 2 uM sigma1 selective agonist (+)-pentazocine by wound healing assay; format: functional; conditions: Homo sapiens, time 24-72 hrs
Summary of the method: (§5)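 A scratch wound was made in a confluent HREC monolayer, which was then kept in 1% FBS medium, either basal or with VEGF-A 80 ng/mL. (+)-Pentazocine (1 or 2 μM) was added where indicated. Wound-edge cell advancement was scored as a percentage at 24 and 72 h after the scratch.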

[10] = Cytotoxicity in HREC assessed as reduction in cell viability incubated for 96 hrs by MTT assay; format: functional; conditions: Homo sapiens
Summary of the method: (§6)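 HREC were exposed to the test agent for 24, 48, 72 or 96 h. Viability was measured by MTT, and IC50 values were derived for each time point.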

[11] = Suppression of VEGF-A-induced pro-angiogenesis in HREC assessed as alive cell number count at 5 uM incubated for 72 hrs by Trypan blue dye exclusion assay (reference value: 42%); format: functional, Homo sapiens
[12] = Displacement of [3H]-DTG from sigma2 receptor in guinea pig brain membranes by scintillation counting; format: cell membranes, Cavia porcellus, Cell membrane
[13] = Cytotoxicity in HREC assessed as reduction in cell viability at 5 uM incubated for 72 hrs by MTT assay; format: functional, Homo sapiens
Summary of the method: (§7)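 HREC viability measured by MTT test after compound exposure for 24, 48, 72 or 96 h, with concentrations up to 200 μM.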

[14] = (§8) Suppression of VEGF-A-induced cell migration in HREC assessed as crossing cells count at 5 uM incubated for 72 hrs by wound healing assay (reference value: 26%); format: functional, Homo sapiens
[15] = (§9) Suppression of VEGF-A-induced angiogenesis in HREC assessed as reduction of the ramification number at 5 uM incubated for 24 hrs by Matrigel based tube formation assay; format: functional, Homo sapiens; set-up: scale not given: the % may be the effect or the level left
Summary of the method: (§10)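 HRECs plated on Matrigel in the presence of VEGF-A. Emerging branch points (ramification number) from tube formation were quantified by phase-contrast imaging.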

[16] = Cytotoxicity in HREC assessed as reduction in cell viability at 5 uM incubated for 72 hrs in presence of 1 uM sigma2 receptor antagonist AC927 by MTT assay; format: functional, Homo sapiens
Summary of the method: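 HRECs co-incubated with compound and the σ2 ligand AC927 (1 μM) for 72 h. Cell viability read by MTT test.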

[17] = Cytotoxicity in HREC assessed as reduction in cell viability incubated for 24 hrs by MTT assay; format: functional; conditions: Homo sapiens; summary of the method: as §7
D(3) dopamine receptor = D(3) dopamine receptor (Rattus norvegicus, UniProt P19020); experiment: Displacement of [3H]-7-OH-DPAT from DRD3 in rat olfactory tubercle by scintillation counting; format: tissue-based
Sequence of D(3) dopamine receptor (P19020 whole entry): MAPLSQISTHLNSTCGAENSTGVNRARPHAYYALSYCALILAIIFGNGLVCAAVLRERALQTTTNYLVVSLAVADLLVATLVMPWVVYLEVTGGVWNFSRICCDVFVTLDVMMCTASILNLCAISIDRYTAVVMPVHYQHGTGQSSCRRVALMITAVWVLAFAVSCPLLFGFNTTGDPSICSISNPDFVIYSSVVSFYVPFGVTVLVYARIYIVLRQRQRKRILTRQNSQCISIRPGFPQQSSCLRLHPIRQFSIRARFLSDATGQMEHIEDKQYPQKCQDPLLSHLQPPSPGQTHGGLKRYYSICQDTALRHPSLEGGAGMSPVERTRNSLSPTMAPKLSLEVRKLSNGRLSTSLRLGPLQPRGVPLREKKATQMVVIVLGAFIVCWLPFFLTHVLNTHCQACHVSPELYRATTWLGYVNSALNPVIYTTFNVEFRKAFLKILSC

[18] = Cytotoxicity in HREC assessed as reduction in cell viability incubated for 72 hrs by MTT assay; format: functional; conditions: Homo sapiens; summary of the method: as §6
[19] = molecular target: Sigma non-opioid intracellular receptor 1 (Cavia porcellus, UniProt Q60492); experiment: Displacement of [3H]-pentazocine from sigma1 receptor in guinea pig brain membranes by scintillation counting; format: cell membranes, Cell membrane
Sequence of Sigma non-opioid intracellular receptor 1 (Q60492 whole entry): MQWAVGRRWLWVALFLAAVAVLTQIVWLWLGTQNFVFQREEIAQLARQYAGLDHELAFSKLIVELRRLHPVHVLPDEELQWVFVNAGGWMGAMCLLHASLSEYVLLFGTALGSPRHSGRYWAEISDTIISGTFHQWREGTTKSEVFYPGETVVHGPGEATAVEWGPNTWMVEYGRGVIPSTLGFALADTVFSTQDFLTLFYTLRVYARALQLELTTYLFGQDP

[20] = Cytotoxicity in HREC assessed as reduction in cell viability at 5 uM incubated for 24 hrs by MTT assay; format: functional, Homo sapiens; summary of the method: as §7
[21] = Solubility in water incubated for 1 hr by HPLC analysis; format: physicochemical
D(2) dopamine receptor = D(2) dopamine receptor (Rattus norvegicus, UniProt P61169); experiment: Displacement of [3H]-spiperone from DRD2 in rat striatum by scintillation counting; format: tissue-based
Sequence of D(2) dopamine receptor (P61169 whole entry): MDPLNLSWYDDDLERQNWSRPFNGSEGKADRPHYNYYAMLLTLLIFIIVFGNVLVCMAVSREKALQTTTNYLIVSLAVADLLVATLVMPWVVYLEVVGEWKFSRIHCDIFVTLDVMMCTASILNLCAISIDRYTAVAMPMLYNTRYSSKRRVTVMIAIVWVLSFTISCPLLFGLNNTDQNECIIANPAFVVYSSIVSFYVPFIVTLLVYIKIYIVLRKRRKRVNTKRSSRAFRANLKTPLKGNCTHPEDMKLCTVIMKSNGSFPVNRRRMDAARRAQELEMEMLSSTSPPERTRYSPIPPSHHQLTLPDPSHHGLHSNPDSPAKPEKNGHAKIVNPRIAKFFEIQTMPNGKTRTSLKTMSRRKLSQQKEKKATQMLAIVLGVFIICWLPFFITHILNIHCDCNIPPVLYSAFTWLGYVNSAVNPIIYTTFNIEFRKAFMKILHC

[22] = Stability in pH 7.4 buffer by HPLC analysis; format: physicochemical; summary of the method: as §3
[23] = (§11) Cytotoxicity in HREC assessed as reduction in cell counts at 5 uM incubated for 72 hrs under basal conditions by Trypan blue dye exclusion assay; format: functional, Homo sapiens; set-up: scale not given: the % may be the effect or the level left
Summary of the method: (§12)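 HRECs grown in medium with 1% FBS under basal conditions, no VEGF-A. Exposure 24 or 72 h. Read-out is the count of live cells excluding dye in a Trypan blue exclusion test.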

[24] = Stability in human plasma assessed as compound hydrolysis at 37 degC by HPLC analysis; format: ADME, cell-free; summary of the method: as §4
HREC [25] = experiment: Effect on cell migration of in HREC at 5 uM incubated for 24 to 72 hrs by wound healing assay; format: functional; conditions: Homo sapiens, time 24-72 hrs; summary of the method: as §5
[26] = Cytotoxicity in HREC assessed as reduction in cell viability incubated for 48 hrs by MTT assay; format: functional; conditions: Homo sapiens; summary of the method: as §6
[27] = (§13) Suppression of VEGF-A-induced cell migration in HREC assessed as crossing cells count at 5 uM incubated for 24 hrs by wound healing assay (reference value: 63%); format: functional, Homo sapiens
[28] = (§14) Cytotoxicity in HREC assessed as reduction in cell counts at 5 uM incubated for 24 hrs under basal conditions by Trypan blue dye exclusion assay; format: functional, Homo sapiens; set-up: scale not given: the % may be the effect or the level left; summary of the method: as §12
HREC [29] = experiment: Cytotoxicity in HREC assessed as reduction in cell viability at 20 uM incubated for 72 hrs in presence of 1 uM sigma1 selective agonist (+)-pentazocine by MTT assay; format: functional; conditions: Homo sapiens; summary of the method: as §1
HREC [30] = experiment: as §8; format: functional; conditions: Homo sapiens
[31] = Cytotoxicity in HREC assessed as reduction in cell viability at 200 uM incubated for 24 hrs by MTT assay; format: functional, Homo sapiens; summary of the method: as §7
[32] = Cytotoxicity in HREC assessed as reduction in cell viability at 20 uM incubated for 72 hrs by MTT assay; format: functional, Homo sapiens; summary of the method: as §7
HREC [33] = experiment: as §11; format: functional; conditions: Homo sapiens; summary of the method: as §12
HREC [34] = experiment: as §13; format: functional; conditions: Homo sapiens
HREC [35] = experiment: Cytotoxicity in HREC assessed as reduction in cell viability at 20 uM incubated for 72 hrs in presence of 1 uM sigma2 receptor antagonist AC927 by MTT assay; format: functional; conditions: Homo sapiens; summary of the method: as §1
HREC [36] = experiment: Cytotoxicity in HREC assessed as reduction in cell viability by MTT assay; format: functional; conditions: Homo sapiens, TDE = time-dependent effect; summary of the method: as §6
HREC [37] = experiment: as §14; format: functional; conditions: Homo sapiens; summary of the method: as §12
HREC [38] = experiment: Suppression of VEGF-A-induced cell migration in HREC assessed as effect on crossing cells count at 2 uM incubated for 24 to 72 hrs by wound healing assay; format: functional; conditions: Homo sapiens, time 24-72 hrs
HREC [39] = experiment: as §9; format: functional; conditions: Homo sapiens; summary of the method: as §10
HREC [40] = experiment: Effect on cell migration of in HREC at 2 uM incubated for 24 to 72 hrs by wound healing assay; format: functional; conditions: Homo sapiens, time 24-72 hrs

## CCCC(CCC)C(=O)OC(CCCN1CCC(O)(c2ccc(Cl)cc2)CC1)c1ccc(F)cc1 (racemic)
HREC [1]
  Activity: inactive
[2]
  Activity: 28%
HREC [3]
  Activity: inactive
HREC [4]
  Activity: Active
[5]
  half-life: 129 h
[6]
  inhibition: inactive
[7]
  Stabilty: Unstable
HREC [8]
  Activity: Active
HREC [9]
  Activity: inactive
[10]; read-out: IC50
  IC50: 10.6 µM
[10]; read-out: pIC50 (converted)
  IC50: 10.6 µM
[11]
  Activity: 30%
[12]
  Ki: 0.124 µM
[13]
  Activity: 25%
[14]
  Activity: 24%
[15]
  Activity: 67%
[16]
  Activity: 18%
[17]; read-out: IC50
  IC50: 10.5 µM
[17]; read-out: pIC50 (converted)
  IC50: 10.5 µM
D(3) dopamine receptor
  Ki: > 5 µM
[18]; read-out: IC50
  IC50: 10.1 µM
[18]; read-out: pIC50 (converted)
  IC50: 10.1 µM
[19]
  Ki: 0.013 µM
[20]
  Activity: 28%
[21]
  solubility at 1 h: 1400 µg/mL (≈ 2780 µM)
D(2) dopamine receptor
  Ki: > 5 µM
[22]
  half-life: 134 h
[23]
  Activity: 52%
[24]
  Stabilty: Stable
HREC [25]
  Activity: inactive
[26]; read-out: IC50
  IC50: 11.1 µM
[26]; read-out: pIC50 (converted)
  IC50: 11.1 µM
[27]
  Activity: 55%
[28]
  Activity: 32%

## OC(CCCN1CCC(O)(c2ccc(Cl)cc2)CC1)c1ccc(F)cc1 (racemic) [HYDROXYHALOPERIDOL]
HREC [29]
  Activity: inactive
[10]; read-out: IC50
  IC50: 56.6 µM
[10]; read-out: pIC50 (converted)
  IC50: 56.6 µM
[12]
  Ki: 0.0024 µM
HREC [30]
  Activity: inactive
[17]; read-out: IC50
  IC50: > 200 µM
D(3) dopamine receptor
  Ki: 1.02 µM
[18]; read-out: IC50
  IC50: 68.7 µM
[18]; read-out: pIC50 (converted)
  IC50: 68.7 µM
[31]
  Activity: <50%
[32]
  Activity: 29%
HREC [33]
  Activity: inactive
HREC [25]
  Activity: inactive
[26]; read-out: IC50
  IC50: 128 µM
[26]; read-out: pIC50 (converted)
  IC50: 128 µM
HREC [34]
  Activity: inactive
HREC [35]
  Activity: inactive
HREC [36]
  Activity: Tde
HREC [37]
  Activity: inactive

## O=C(CCCN1CCC(O)(c2ccc(Cl)cc2)CC1)c1ccc(F)cc1 [HALOPERIDOL]
HREC [38]
  Activity: inactive
[10]; read-out: IC50
  IC50: 2.28 µM
[10]; read-out: pIC50 (converted)
  IC50: 2.29 µM
HREC [39]
  Activity: inactive
HREC [40]
  Activity: inactive

## CCCC(CCC)C(=O)O [VALPROIC ACID]
[10]; read-out: IC50
  IC50: 1480 µM
[10]; read-out: pIC50 (converted)
  IC50: 1480 µM
[12]
  Ki: > 10 µM
HREC [30]
  Activity: inactive
[17]; read-out: IC50
  IC50: 1220 µM
[17]; read-out: pIC50 (converted)
  IC50: 1220 µM
[18]; read-out: IC50
  IC50: 1390 µM
[18]; read-out: pIC50 (converted)
  IC50: 1390 µM
[19]
  Ki: > 10 µM
HREC [33]
  Activity: inactive
HREC [25]
  Activity: inactive
[26]; read-out: IC50
  IC50: 1450 µM
[26]; read-out: pIC50 (converted)
  IC50: 1450 µM
HREC [34]
  Activity: inactive
HREC [37]
  Activity: inactive

Source: ChEMBL document CHEMBL4680086, “Antiangiogenic Effect of (±)-Haloperidol Metabolite II Valproate Ester [(±)-MRJF22] in Human Microvascular Retinal Endothelial Cells” (J Med Chem, 2016)
